Measured values collected from several papers.
Each line is one published result; the experiments were not run side by side.
Target: Serine/threonine-protein kinase 17A (STK17A, Homo sapiens, UniProt Q9UEE5)
Sequence (Q9UEE5 1-414, as in one of the studies): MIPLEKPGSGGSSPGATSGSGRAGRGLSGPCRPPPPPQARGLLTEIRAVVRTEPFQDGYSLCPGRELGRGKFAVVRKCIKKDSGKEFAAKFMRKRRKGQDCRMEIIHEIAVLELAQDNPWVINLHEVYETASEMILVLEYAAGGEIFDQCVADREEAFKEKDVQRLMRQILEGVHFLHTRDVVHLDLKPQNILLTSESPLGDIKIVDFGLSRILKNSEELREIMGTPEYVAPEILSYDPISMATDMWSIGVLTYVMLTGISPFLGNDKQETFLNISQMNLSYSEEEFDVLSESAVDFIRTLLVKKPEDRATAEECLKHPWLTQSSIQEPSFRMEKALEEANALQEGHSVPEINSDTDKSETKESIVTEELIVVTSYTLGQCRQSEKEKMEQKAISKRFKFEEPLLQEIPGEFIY

read-out	mode	technique	concentration	measurement	value	Compound
binding	–	–	1 µM	remaining binding	89%	COc1ccc2oc(-c3ccc4nc(N)oc4c3)c/c(=N\c3ccccc3NC(=O)CCN)c2c1
binding	–	competition with immobilised ligand	0.5 µM	remaining binding	100%	CCCCC(=O)Nc1ccc(-c2ccc3ncn(CCC)c(=O)c3c2)cn1
enzyme activity	inhibitor	–	1 µM	activity vs control	108%	CC(C)S(=O)(=O)c1ccc2nccc(Nc3ccc4sc(C5CCCC5)nc4c3)c2c1
binding	–	–	1 µM	remaining binding	91%	Cc1ccc(NC(=O)c2ccnc(C(F)(F)F)c2)cc1-c1cc(OCCO)nc(N2CCOCC2)c1
enzyme activity	inhibitor	–	1 µM	inhibition	0%	CC#CC(=O)N1CCC[C@H]1c1nc(-c2ccc(C(=O)Nc3ccccn3)cc2)c2c(N)nccn12
cell-free assay	inhibitor	–	0.1 µM	inhibition	3.3%	Cc1cc(O)c(-c2ccc([C@@H](C)CN(C)C)cc2)c2c1[nH]c(=O)c1sccc12
enzyme activity	inhibitor	–	1 µM	inhibition	8%	C=CC(=O)N1CCC[C@@H](n2nc(-c3ccc(Oc4ccccc4)cc3)c3c(N)ncnc32)C1
binding	–	–	1 µM	remaining binding	0.4%	COc1ccc2[nH]c3c4[nH]c5ccc(OC)cc5c4c4c(c3c2c1)C(=O)NC4=O
